Experimental data from ChEMBL document CHEMBL4043092, “Neuroprotective and Antineuroinflammatory Effects of Hydroxyl-Functionalized Stilbenes and 2-Arylbenzo[b]furans” (J Med Chem, 2017).
The source made the active and inactive calls. The rule behind the calls is not given here.

Columns and labels:
Cortical neurone [1] = assay: Neuroprotective activity against fibril amyloid beta (25 to 35)-induced cell death in Sprague-Dawley rat 5 day old neonatal primary cortical neurons assessed as cell death at maximum non toxic concentration pretreated for 2 hrs followed by 10 uM fibril amyloid beta (25 to 35) addition measured after 48 hrs by MTT assay (reference value: 39.20 +/- 0.88%); format: functional
Procedure, shortened: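 Rat cortical neurons from pups, papain-dissociated, cytosine arabinoside (5 μM, 1 day) to remove non-neuronal cells, used at DIV5. Vehicle 0.1% DMSO or compound pretreatment before fAβ25–35 (aged 1 week at 37 °C). Viability by MTT reduction: 0.5 mg/mL for 1 h, formazan dissolved in DMSO, OD600. Mean ± SD of three independent experiments.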

Cortical neurone [2] = assay: Neuroprotective activity against glutamate-induced cell death in Sprague-Dawley rat 10 days old neonatal primary cortical neurons assessed as cell death at maximum non toxic concentration pretreated for 2 hrs followed by 30 uM glutamate addition measured after 24 hrs by MTT assay (reference value: 41.22 +/- 3.40%); format: functional
Cortical neurone [3] = assay: (§1) Neuroprotective activity against fibril amyloid beta (25 to 35)-induced cell death in Sprague-Dawley rat 5 days old neonatal primary cortical neurons assessed as increase in cell viability pretreated for 2 hrs followed by 10 uM fibril amyloid beta (25 to 35) addition measured after 48 hrs by MTT assay; format: functional, cell-based
Procedure, shortened: (§2)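 Cortical neurons pretreated 2 h with vehicle (0.1% DMSO) or compound at maximum nontoxic concentration. Then exposed at DIV5 to fibrillar Aβ25–35 (10 μM, 48 h) or at DIV10 to glutamate (30 μM, 24 h). MTT 0.5 mg/mL for 1 h, formazan dissolved in DMSO, OD read at 600 nm. Mean ± SD of three independent experiments.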

Cortical neurone [4] = assay: (§3) Neuroprotective activity against glutamate-induced cell death in Sprague-Dawley rat 10 days old neonatal primary cortical neurons assessed as increase in cell viability pretreated for 2 hrs followed by 30 uM glutamate addition measured after 24 hrs by MTT assay; format: functional, cell-based; procedure, shortened: as §2
Cortical neurone [5] = assay: as §1, with “neuron” for “neurons”, “viability at 50 uM” for “viability”, “calcein AM dye-based confocal laser scanning microscopic analysis” for “MTT assay”; format: functional
Procedure, shortened: (§4)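 Rat pup cortical neurons in Neurobasal/B27, given 5 μM cytosine arabinoside for 1 day. Used at DIV5 for Aβ25–35 fibrils (aged 1 week at 37 °C; 10 μM, 48 h) or DIV10 for glutamate (30 μM, 24 h), after 2 h with 50 μM compound or 0.1% DMSO. Cells loaded with 1 μM calcein AM and ethidium homodimer-1 for 30 min at room temperature, imaged by confocal microscopy. Live-cell count and integrated density expressed relative to vehicle. Mean ± SEM, n=3.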

Cortical neurone [6] = assay: as §3, with “neuron” for “neurons”, “viability at 50 uM” for “viability”, “calcein AM dye-based confocal laser scanning microscopic analysis” for “MTT assay”; format: functional; procedure, shortened: as §4
Cortical neurone [7] = assay: (§5) Neuroprotective activity against fibril amyloid beta (25 to 35)-induced cell death in Sprague-Dawley rat 5 days old neonatal primary cortical neuron assessed as inhibition of fibril amyloid beta (25 to 35)-induced decrease in tau protein level at 50 uM pretreated for 2 hrs followed by 10 uM fibril amyloid beta (25 to 35) addition measured after 48 hrs by fluorescein isothiocyanate dye-based immunocytochemistry analysis; format: functional
Procedure, shortened: (§6)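 Cortical neurons at DIV5 (fibrillar Aβ25–35 10 μM, 48 h) or DIV10 (glutamate 30 μM, 24 h), after 2 h with 50 μM compound. Fixed in 4% paraformaldehyde, permeabilized with Triton X-100, blocked with donkey serum. Stained with anti-MAP2 and anti-tau (1:100, overnight at 4 °C), then FITC and RRX secondaries. Integrated density relative to vehicle. Mean ± SEM, n=3.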

Cortical neurone [8] = assay: (§7) Neuroprotective activity against glutamate-induced cell death in Sprague-Dawley rat 10 days old neonatal primary cortical neuron assessed as inhibition of glutamate-induced decrease in MAP2 level at 50 uM pretreated for 2 hrs followed by 30 uM glutamate addition measured after 24 hrs by fluorescein isothiocyanate dye-based immunocytochemistry analysis; format: functional; procedure, shortened: as §6
Cortical neurone [9] = assay: as §7, with “tau” for “MAP2”; format: functional; procedure, shortened: as §6
[10] = Anti-inflammatory activity in Sprague-Dawley rat primary mixed glial cells assessed as inhibition of LPS-induced NO production at 50 uM pretreated for 2 hrs followed by LPS addition measured after 48 hrs by Griess assay (reference value: 100%); format: functional, Primary glial cell; design: scale not given: the % may be the effect or the level left
[11] = Anti-inflammatory activity in Sprague-Dawley rat primary mixed glial cells assessed as inhibition of LPS-induced NO production pretreated for 2 hrs followed by LPS addition measured after 48 hrs by Griess assay; format: functional, cell-based; conditions: Glial cell
Procedure, shortened: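 Mixed cortical glia kept 3 days in DMEM/F12 with 10% FBS, medium changed, 4 more days, then 9 days in Neurobasal/B27 (16 days total). Cultures activated 2 days after medium refresh with 100 ng/mL LPS for 48 h, with compound at maximum nontoxic concentration. Medium nitrite read by Griess reagent at 540 nm against NaNO2 standard. Mean ± SD, three independent experiments.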

[12] = Antioxidant activity assessed as ABTS radical cation scavenging activity by measuring trolox equivalents by spectrophotometric analysis; format: functional
Cytochrome P450 3A4 = Cytochrome P450 3A4 (Homo sapiens, UniProt P08684); assay: Inhibition of CYP3A4 in human liver microsomes; format: ADME
Chain of Cytochrome P450 3A4 (P08684 whole entry): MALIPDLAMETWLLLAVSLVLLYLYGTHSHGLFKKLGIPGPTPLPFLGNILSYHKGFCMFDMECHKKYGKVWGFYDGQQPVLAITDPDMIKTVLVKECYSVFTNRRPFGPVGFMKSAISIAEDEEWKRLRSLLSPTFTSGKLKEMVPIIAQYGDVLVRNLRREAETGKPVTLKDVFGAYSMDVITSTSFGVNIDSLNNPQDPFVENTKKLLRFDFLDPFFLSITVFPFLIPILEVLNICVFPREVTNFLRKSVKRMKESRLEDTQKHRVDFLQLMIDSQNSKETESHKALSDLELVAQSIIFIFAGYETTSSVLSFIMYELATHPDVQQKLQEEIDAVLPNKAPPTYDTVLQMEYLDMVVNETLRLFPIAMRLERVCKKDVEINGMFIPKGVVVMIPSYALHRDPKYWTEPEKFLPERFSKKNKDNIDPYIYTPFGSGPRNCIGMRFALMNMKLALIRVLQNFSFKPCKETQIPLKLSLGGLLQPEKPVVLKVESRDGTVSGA

Mus musculus [13] = assay: Antialzheimer activity in APPswe/PSEN1dE9 double transgenic C57BL/6J mouse model of Alzheimer's disease assessed as increase in nesting score at 30 mg/kg/day administered via oral gavage over 60 days by nesting test; format: functional, organism-based
Procedure, shortened: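 Female APP/PS1 C57BL/6J mice, 5 months old, given compound by oral gavage at 30 mg/kg/day for 60 days. Wild-type siblings received vehicle. Two nestlets (about 5 g) placed in the cage 1 h before the dark cycle. Nest score and unshredded nestlet weight recorded. Mean ± SD per group.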

Mus musculus [14] = assay: Antialzheimer activity in APPswe/PSEN1dE9 double transgenic C57BL/6J mouse model of Alzheimer's disease assessed as decrease in number of unshredded nestlets at 30 mg/kg/day administered via oral gavage over 60 days by nesting test
Cortical neurone [15] = assay: as §5, with “MAP2” for “tau protein”; format: functional; procedure, shortened: as §6

| SMILES | Activity (Cortical neurone [1]) | Activity (Cortical neurone [2]) | EC50 (Cortical neurone [3]) | EC50 (Cortical neurone [4]) | Activity (Cortical neurone [5]) | Activity (Cortical neurone [6]) | inhibition (Cortical neurone [7]) | inhibition (Cortical neurone [8]) | inhibition (Cortical neurone [9]) | Activity [10] | EC50 [11] | Activity [12] | IC50 (Cytochrome P450 3A4) | Activity (Mus musculus [13]) | Activity (Mus musculus [14]) | inhibition (Cortical neurone [15]) |
| --- | --- | --- | --- | --- | --- | --- | --- | --- | --- | --- | --- | --- | --- | --- | --- | --- |
| CCOC(=O)/C=C/c1ccc(/C=C/c2cc(O)c(O)c(O)c2)cc1 | 19.23% | 28.05% | 40.9 µM | > 50 µM | Active | Active | inactive | Active | Active | 72.93% | 99.2 µM | 0.14 mMequiv | 36.2 µM | inactive | inactive |  |
| Oc1ccc(-c2cc3cc(Br)cc(O)c3o2)cc1O | 16.95% | 31.45% | 36.5 µM | > 50 µM | Active |  | inactive |  |  | 86.85% | > 100 µM | 0.06 mMequiv | 23.5 µM |  |  | Active |
| Oc1ccc(-c2cc3c(Br)ccc(O)c3o2)cc1O | 4.11% | 40.83% | 26.7 µM | > 0.5 µM | Active |  | inactive |  |  | 61.64% | > 100 µM | 0.12 mMequiv |  |  |  | Active |
| CCOC(=O)/C=C/c1cc(O)c2oc(-c3cc(O)c(O)c(O)c3)cc2c1 | 21.18% | 24.48% | 53 µM | 33 µM | Active | Active | inactive | Active | Active | 40.35% | 56.6 µM | 0.94 mMequiv | 21.7 µM | Active | Active |  |
| CCOC(=O)/C=C/c1cc(O)c(O)cc1-c1cc2ccccc2o1 | 25.45% | 21% | > 50 µM | 46.1 µM | Active | Active | inactive | Active | Active | 49.61% | > 100 µM | 0.01 mMequiv | 11.2 µM | Active | Active |  |
